Data published in ChEMBL document CHEMBL1158955, “Biologically active metabolites from Xenorhabdus spp., Part 1. Dithiolopyrrolone derivatives with antibiotic activity” (1991).
≈ marks a conversion by molar mass, not a printed value.

How the values were obtained:
[1] = tested on: Helicoverpa punctigera; experiment: Insecticidal activity in Heliothis punctigera assessed as mortality at 150 ug.cm'-2 by larval feeding assay; assay type: functional
Procedure, shortened: (§1)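 Artificial diet set in 24-well plates to 1 cm depth; 30 μl of test material in DMSO spread over the surface, with DMSO-only controls. After drying, one first-instar Heliothis punctigera larva placed per well, 16 wells per dose, and each well closed with a polypropylene ball. Held 7 days at 28°, then scored for mortality and survivors weighed; LC50 derived by probit analysis.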

[2] = tested on: Helicoverpa punctigera; experiment: Insecticidal activity in Heliothis punctigera assessed as mortality by larval feeding assay; assay type: functional; procedure, shortened: as §1
[3] = tested on: Helicoverpa punctigera; experiment: Insecticidal activity in Heliothis punctigera assessed as mortality at 37.5 ug.cm'-2 by larval feeding assay; assay type: functional; procedure, shortened: as §1
[4] = tested on: Helicoverpa punctigera; experiment: Insecticidal activity in Heliothis punctigera assessed as weight reduction at 37.5 ug.cm'-2 relative to control; assay type: functional; design: scale not given: the % may be the effect or the level left
Procedure, shortened: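 Diet-surface feeding test. Molten artificial diet was poured 1 cm deep in 24-well plates, and test material in DMSO (30 μl) was spread on the surface; controls got DMSO only. Once dry, one first-instar H. punctigera larva was placed per well (16 wells per dose) and the well was capped. After 7 days at 28°, mortality was scored and surviving larvae were weighed.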

[5] = tested on: Staphylococcus aureus; experiment: Antimicrobial activity against Staphylococcus aureus ATCC 6538P after 18 hrs by broth dilution method; assay type: functional
Procedure, shortened: (§2)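 Broth dilution in TS broth in 24-well dishes. Compound dissolved in DMSO and diluted from a starting concentration of 2.5%. Inocula were grown from fresh TS agar plates in TS broth at 37° to A525 0.5, then diluted 10^-4. Incubation was 37° for 18 h. Turbidity was read by eye and confirmed by plating onto TS agar. MIC is the last dilution giving ≤20 colonies.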

[6] = tested on: Micrococcus luteus; experiment: Antimicrobial activity against Micrococcus luteus BTA 433 after 18 hrs by broth dilution method; assay type: functional; details: BTA 433, 18 h; procedure, shortened: as §2
[7] = tested on: Escherichia coli; experiment: Antimicrobial activity against Escherichia coli K88 BTA 430 after 18 hrs by broth dilution method; assay type: functional; details: K88 BTA 430, 18 h; procedure, shortened: as §2
[8] = tested on: Salmonella typhimurium; experiment: Antimicrobial activity against Salmonella Typhimurium BTA 438 after 18 hrs by broth dilution method; assay type: functional, Salmonella enterica subsp. enterica serovar Typhimurium; details: Salmonella enterica, BTA 438, 18 h; procedure, shortened: as §2
[9] = tested on: Shigella sonnei; experiment: Antimicrobial activity against Shigella sonnei BTA 431 after 18 hrs by broth dilution method; assay type: functional; details: BTA 431, 18 h; procedure, shortened: as §2
[10] = tested on: Pseudomonas aeruginosa; experiment: Antimicrobial activity against Pseudomonas aeruginosa BTA 429 after 18 hrs by broth dilution method; assay type: functional; details: BTA 429, 18 h; procedure, shortened: as §2
[11] = tested on: Bacillus cereus; experiment: Antimicrobial activity against Bacillus cereus BTA 432 after 18 hrs by broth dilution method; assay type: functional; details: BTA 432, 18 h; procedure, shortened: as §2
[12] = tested on: Candida albicans; experiment: Antimicrobial activity against Candida albicans ATCC 10231 after 18 hrs by broth dilution method; assay type: functional; details: ATCC 10231, 18 h; procedure, shortened: as §2
[13] = tested on: Streptococcus pyogenes; experiment: Antimicrobial activity against Streptococcus pyogenes IMR-RNSH after 18 hrs by broth dilution method; assay type: functional; procedure, shortened: as §2
[14] = tested on: Proteus mirabilis; experiment: Antimicrobial activity against Proteus mirabilis BTA 585 after 18 hrs by broth dilution method; assay type: functional; details: BTA 585, 18 h; procedure, shortened: as §2

`CC(C)CCCC(=O)Nc1c2sscc-2[nH]c1=O` [XENORHABDIN 2] showed an Activity [1] of 100%, an LC50 [2] of 59.5 ug.cm'-2 and an Activity [3] of 18.8%. The Activity [4] was 64.7%, the MIC [5] was 20 µg/mL (≈ 70.3 µM) and the MIC [6] was 0.156 µg/mL (≈ 0.549 µM). The MIC [7] was > 100 µg/mL, the MIC [8] was > 100 µg/mL and the MIC [9] was > 100 µg/mL. For the same molecule, the MIC [10] was > 100 µg/mL, the MIC [11] was 3.13 µg/mL (≈ 11 µM) and the MIC [12] was > 100 µg/mL. The MIC [13] was 1.25 µg/mL (≈ 4.4 µM) and the MIC [14] was > 100 µg/mL.
